Test results: ChEMBL document CHEMBL3525985, “Regiospecificity and stereospecificity of human UDP-glucuronosyltransferases in the glucuronidation of estriol, 16-epiestriol, 17-epiestriol, and 13-epiestradiol” (Drug Metab Dispos, 2013)
Blank lines part the entries; values can stand above or below the compound they belong to.

Columns and labels:
Assay type in all cases: ADME
[1] = target: T1, UDP-glucuronosyltransferase 2A1 (Homo sapiens, UniProt P0DTE4); experiment: Drug metabolism assessed as recombinant human C-terminal His-tagged UGT2A1-mediated 17-epiestriol-16-glucuronide formation at 200 uM after 15 to 60 mins by HPLC analysis in presence of UDPGA; settings: recombinant enzyme
T1 sequence (P0DTE4 whole entry): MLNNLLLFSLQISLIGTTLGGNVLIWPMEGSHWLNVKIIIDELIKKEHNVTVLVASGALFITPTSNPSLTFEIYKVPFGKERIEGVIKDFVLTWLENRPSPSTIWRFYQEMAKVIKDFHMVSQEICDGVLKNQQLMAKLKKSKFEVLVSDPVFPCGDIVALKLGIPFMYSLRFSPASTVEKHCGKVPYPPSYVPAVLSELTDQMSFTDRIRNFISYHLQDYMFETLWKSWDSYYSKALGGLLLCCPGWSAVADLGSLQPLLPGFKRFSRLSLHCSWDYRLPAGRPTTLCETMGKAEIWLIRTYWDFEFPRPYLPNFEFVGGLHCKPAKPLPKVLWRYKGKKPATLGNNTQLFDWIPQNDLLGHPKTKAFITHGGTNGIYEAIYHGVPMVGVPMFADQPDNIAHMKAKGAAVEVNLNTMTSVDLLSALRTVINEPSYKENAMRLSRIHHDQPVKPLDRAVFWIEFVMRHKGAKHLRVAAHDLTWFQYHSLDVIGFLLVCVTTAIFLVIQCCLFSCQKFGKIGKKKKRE
Method in brief: (§1)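 Screening at a single substrate concentration of 200 μM, in triplicate. The reaction used 5 or 50 µg of UGT-enriched insect cell membranes in 50 mM phosphate pH 7.4 with 10 mM MgCl₂ and 5 mM UDPGA, 10% final DMSO. Incubation was 15–60 min at 37°C. Perchloric acid stopped the reaction and supernatants were analysed by HPLC. Controls lacked UDPGA. Rates were normalized to relative UGT expression level.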

Liver microsome = experiment: Drug metabolism in human liver microsomes assessed as 17-epiestriol-3-glucuronide formation after 15 to 60 mins by Michaelis-Menten equation analysis in presence of UDPGA
Method in brief: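 Pooled human liver microsomes (30 donors), 0.5 or 10 µg, with alamethicin at 5% of total protein. Incubated with 50 mM phosphate pH 7.4, 10 mM MgCl₂, 5 mM UDPGA and 10% DMSO for 15–60 min at 37°C. Each glucuronide regioisomer quantified by HPLC, in triplicate, with substrate consumption at or below 10%.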

[2] = target: T2, UDP-glucuronosyltransferase 2B4 (Homo sapiens, UniProt P06133); experiment: Drug metabolism assessed as recombinant human C-terminal His-tagged UGT2B4-mediated 16-epiestriol-16-glucuronide formation after 15 to 60 mins by Michaelis-Menten equation analysis in presence of UDPGA; settings: recombinant enzyme
T2 sequence (P06133 whole entry): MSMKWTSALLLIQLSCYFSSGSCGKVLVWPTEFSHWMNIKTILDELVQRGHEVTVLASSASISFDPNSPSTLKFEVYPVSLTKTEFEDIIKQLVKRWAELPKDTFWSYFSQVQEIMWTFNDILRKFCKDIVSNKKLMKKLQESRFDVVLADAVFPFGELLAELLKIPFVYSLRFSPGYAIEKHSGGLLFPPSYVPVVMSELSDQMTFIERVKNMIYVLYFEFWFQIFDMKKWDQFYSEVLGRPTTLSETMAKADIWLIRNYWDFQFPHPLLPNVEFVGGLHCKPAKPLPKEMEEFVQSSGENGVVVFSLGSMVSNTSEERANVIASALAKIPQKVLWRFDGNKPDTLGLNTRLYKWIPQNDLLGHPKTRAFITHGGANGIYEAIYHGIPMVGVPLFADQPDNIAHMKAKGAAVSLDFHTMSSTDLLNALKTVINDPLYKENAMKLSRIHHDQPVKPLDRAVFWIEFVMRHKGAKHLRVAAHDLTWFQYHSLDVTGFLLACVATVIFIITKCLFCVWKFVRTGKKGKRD

[3] = target: T3, UDP-glucuronosyltransferase 1A4 (Homo sapiens, UniProt P22310); experiment: Drug metabolism assessed as recombinant human C-terminal His-tagged UGT1A4-mediated 16-epiestriol-16-glucuronide formation at 200 uM after 15 to 60 mins by HPLC analysis in presence of UDPGA; settings: recombinant enzyme; method in brief: as §1
T3 sequence (P22310 whole entry): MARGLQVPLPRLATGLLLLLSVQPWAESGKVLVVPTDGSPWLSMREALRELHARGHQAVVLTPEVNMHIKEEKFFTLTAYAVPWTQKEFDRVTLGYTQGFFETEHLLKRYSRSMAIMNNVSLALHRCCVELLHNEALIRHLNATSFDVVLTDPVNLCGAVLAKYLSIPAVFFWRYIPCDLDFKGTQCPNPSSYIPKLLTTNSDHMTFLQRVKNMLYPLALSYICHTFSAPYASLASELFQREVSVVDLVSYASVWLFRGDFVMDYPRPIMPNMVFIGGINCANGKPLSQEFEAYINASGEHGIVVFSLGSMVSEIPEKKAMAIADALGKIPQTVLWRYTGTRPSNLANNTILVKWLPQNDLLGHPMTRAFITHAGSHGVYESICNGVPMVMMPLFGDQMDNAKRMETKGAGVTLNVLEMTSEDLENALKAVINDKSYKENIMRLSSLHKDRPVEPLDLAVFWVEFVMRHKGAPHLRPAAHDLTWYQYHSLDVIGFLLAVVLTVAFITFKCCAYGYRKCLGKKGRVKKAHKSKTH

[4] = target: T4, UDP-glucuronosyltransferase 2B7 (Homo sapiens, UniProt P16662); experiment: Drug metabolism assessed as recombinant human C-terminal His-tagged UGT2B7-mediated estriol-16-glucuronide formation after 15 to 60 mins by Michaelis-Menten equation analysis in presence of UDPGA; settings: recombinant enzyme
T4 sequence (P16662 whole entry): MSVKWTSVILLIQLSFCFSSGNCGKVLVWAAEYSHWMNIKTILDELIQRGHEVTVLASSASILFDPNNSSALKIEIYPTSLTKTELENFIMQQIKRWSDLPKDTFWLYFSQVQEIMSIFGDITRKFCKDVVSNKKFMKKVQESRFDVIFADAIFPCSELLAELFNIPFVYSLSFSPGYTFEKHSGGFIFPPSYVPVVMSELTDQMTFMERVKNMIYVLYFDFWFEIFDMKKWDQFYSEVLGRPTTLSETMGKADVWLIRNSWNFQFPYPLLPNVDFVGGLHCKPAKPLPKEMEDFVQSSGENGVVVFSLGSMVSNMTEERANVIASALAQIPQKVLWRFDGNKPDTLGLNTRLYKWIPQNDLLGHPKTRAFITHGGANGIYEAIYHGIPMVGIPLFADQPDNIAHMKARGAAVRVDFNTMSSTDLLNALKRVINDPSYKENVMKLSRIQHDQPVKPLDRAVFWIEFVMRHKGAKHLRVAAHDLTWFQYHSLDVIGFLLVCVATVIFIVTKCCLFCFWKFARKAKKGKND
Method in brief: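 Kinetics with His-tagged UGT-enriched insect-cell membranes (5 or 50 µg): aglycone 0.2–300 µM in 10% DMSO, 5 mM UDPGA, 10 mM MgCl₂, 50 mM phosphate pH 7.4, 15–60 min at 37°C. Substrate consumption kept at or below 10%. Glucuronides quantified by HPLC in triplicate, rates normalized to expression, and data fitted to Michaelis-Menten.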

- Drug metabolism [1]: metabolite_detected
- Km (Liver microsome): 380 µM
- Vmax (Liver microsome): 805 pmol/min/mg
SMILES: C[C@]12CC[C@@H]3c4ccc(O)cc4CC[C@H]3[C@@H]1C[C@@H](O)[C@H]2O

- Drug metabolism [2]: 5 pmol/min/mg
- Drug metabolism [3]: metabolite_not_detected
SMILES: C[C@]12CC[C@@H]3c4ccc(O)cc4CC[C@H]3[C@@H]1C[C@H](O)[C@@H]2O [EPIESTRIOL]

- Drug metabolism [4]: 1200 pmol/min/mg
SMILES: C[C@]12CC[C@@H]3c4ccc(O)cc4CC[C@H]3[C@@H]1C[C@@H](O)[C@@H]2O [ESTRIOL]
